Most compounds without a hit are left out; they make up all but 2.8% or so of the library.
14-3-3 Bad inh: disrupts binding of bovine 14-3-3 zeta to phospho-Bad peptide. P63103. TR-FRET 14-3-3zeta/Dy647-pBad peptide displacement, 1 h. inhibition, % at 21.7 µM. actives 0.71% (n = 220,000);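 active means inhibition above about 70%, limit read from the data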
Target sequence (P63103 whole entry, looked up): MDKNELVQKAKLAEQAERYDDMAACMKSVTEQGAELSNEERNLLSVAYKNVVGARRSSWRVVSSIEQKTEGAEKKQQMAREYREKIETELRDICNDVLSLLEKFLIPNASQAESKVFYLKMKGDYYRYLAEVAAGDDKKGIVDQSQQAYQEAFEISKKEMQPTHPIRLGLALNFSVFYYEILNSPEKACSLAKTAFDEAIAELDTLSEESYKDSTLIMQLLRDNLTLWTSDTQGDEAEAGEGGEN
NCF1 inh: p47phox (human) inhibition. p47phox/p22phox peptide binding, fluorescence polarization, 2 h. inhibition, % at 24.7 µM. actives 0.53% (n = 220,000). AID 1274
eIF4E 4G PPI: inhibitors of eIF4E and eIF4G interaction in translation initiation. AID 782. inhibition, % at 21.7 µM. TR-FRET eIF4E-eIF4GI(517-606) binding, 2 h. actives 0.37% (n = 220,000)
Wee1 stabilizer: inhibitors of human Wee1 degradation; P30291; HeLa Luc-Wee1K328M stability, luciferase luminescence; 100% = proteasome inhibitor MG132 effect; reporter increase, % at 5 µM; actives 1.2% (n = 220,000);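 active means activation above the mean of all tested compounds plus 3 SD, set per screening run, cut at about 8.8% in these data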;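 further: cells exposed to compound for 20 h before luminescence read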
RBBP9 inh: blocks human serine hydrolase RBBP9. O75884. recombinant RBBP9, FP-Rh probe fluorescence polarization. inhibition, % at 7.94 µM. actives 0.2% (n = 220,000). AID 1515;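 active means inhibition above the campaign mean of all tested compounds plus 3 SD, cut at about 14% in these data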
Target sequence (O75884 whole entry, looked up): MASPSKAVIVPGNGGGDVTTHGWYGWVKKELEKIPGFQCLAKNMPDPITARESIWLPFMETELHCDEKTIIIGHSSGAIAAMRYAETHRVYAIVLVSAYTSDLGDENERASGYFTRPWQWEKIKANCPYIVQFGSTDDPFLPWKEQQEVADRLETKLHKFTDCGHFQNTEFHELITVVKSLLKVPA
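Measured by: FP readout at 525/598 nm; material: recombinant human RBBP9; also added: Serine-hydrolase probe FP-Rh, 375 nM pre-mixing; medium: Tris buffer pH 8.0, NaCl, Pluronic; replication: one well per compound; doses: one concentration, 7.94 µM nominal, 0.794% DMSO; timing: preincubation 30 min plus labeling 45 min at 25 °C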
Wee1 stab conf: confirmation of human Wee1 degradation inhibitors; activation, % at 5 µM; HeLa Luc-Wee1K328M degradation, luminescence; vehicle 0%, proteasome-blocked wells 100%; actives 4% (n = 1,100); shares compounds with Wee1 stabilizer; in the data active means activation above about 8.9%
A number is an active result; - = inactive; . = no result given.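 How the source made its calls, unless noted: active means inhibition above about 30% (limit read from the data); inactive means the rest.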

SMILES	14-3-3 Bad inh	NCF1 inh	eIF4E 4G PPI	Wee1 stabilizer	RBBP9 inh	Wee1 stab conf
NNC(=O)CN1C(c2ccccc2Br)=Nc2ccc(Br)cc2C1c1ccccc1 (stereo unspecified)	-	-	-	11	-	-
COc1ccc(Nc2cc(C(=O)NCCCN3CCOCC3)c3ccccc3n2)cc1OC	-	-	-	-	-	.
O=C(Nc1ccccc1)C1=C[C@H](c2ccc(Br)cc2)C[C@H](OCc2ccc(CO)cc2)O1	-	-	-	11	-	-
O=S(=O)(O/N=C1\CCCc2ccccc21)c1ccccc1	-	-	-	-	-	.
COc1ccc(Cc2nc(-c3ccc(Cl)cc3)no2)cc1	-	-	-	-	-	.
Cc1ccc(S(=O)(=O)NN2C(=O)c3ccccc3NC2(C)C)cc1	-	-	-	-	-	.
O=C(Nc1ccc(Cl)cc1)NC1CCCCC1	-	-	-	11	-	-
Cc1nn(CC#N)c(=O)n1-c1ccccc1F	-	-	-	-	-	.
COc1ccc(Br)cc1CNC(=O)CCCc1cn(C)c2ccccc12	-	-	-	11	-	-
Cc1nnc(SCC(=O)NNC(=O)c2ccc(Br)cc2)n1C	-	-	-	-	-	.
CNc1nc(-c2ccc3c(c2)CCN3C(=O)c2ccccc2F)cs1	-	-	-	11	-	-
CCOCCCNC(=S)Nc1ccc(S(N)(=O)=O)cc1	-	-	-	13	-	-
O=c1cc(Nc2ccc3c(c2)OCCO3)[nH]c(=O)n1C1CCCCC1	-	-	-	11	-	11
COCCn1c(SCC(=O)Nc2ccc(F)cc2)nc2c(oc3ccccc32)c1=O	-	-	-	11	-	-
CCOC(=O)N1CCN(C(=O)CSc2nc3ccccc3c(=O)n2-c2ccccc2)CC1	-	-	-	11	-	-
CCCCNc1c(N)n(CCCC)c(=O)[nH]c1=O	-	-	-	-	-	.
CCOC(=O)c1c(NCc2ccccc2)n[nH]c1C	-	-	-	-	-	.
Cc1nc(SCC(=O)NC(C)(C)C)c2c(-c3cccs3)csc2n1	-	-	-	-	-	.
C(=C\c1ccco1)/c1nc2ccccc2[nH]1	-	-	-	14	-	-
Cc1ccc(-n2nc(-c3ccccc3)cc2Nc2ccccc2N)cc1	-	-	-	11	-	-
CC(C)N(c1ccccc1)c1ccc(NC(=O)COC(=O)CCN2C(=O)c3cccc([N+](=O)[O-])c3C2=O)cc1	-	-	-	20	-	-
CCCCn1c(-c2cccs2)nc2nc3ccccc3nc21	-	-	-	13	-	-
Cc1cccc(NC(=O)CSc2nnc(-c3n[nH]c4ccccc34)o2)c1	-	-	-	-	-	.
Cc1cc(C)nc(NC(=O)c2ccc(COc3ccccc3Cl)cc2)c1	-	-	-	14	-	-
O=C(O)c1cc(-c2ccccc2)on1	-	-	-	-	-	.
SMILES	14-3-3 Bad inh	NCF1 inh	eIF4E 4G PPI	Wee1 stabilizer	RBBP9 inh	Wee1 stab conf
CNc1oc(-c2ccccc2Cl)nc1C#N	.	-	.	13	-	-
On1onc2c3cc(-c4ccccc4)nc3ccc21	-	-	-	39	-	30
COc1ccc2cc(C3CC(c4ccco4)=NN3S(=O)(=O)c3ccccc3)c(Cl)nc2c1 (stereo unspecified)	-	-	-	16	-	-
O=C(CCC1CCCC1)NC1CCCCC1	-	-	-	-	-	.
CCN1CCN(CC(=O)Nc2cc(F)ccc2C)CC1	-	-	-	-	-	.
O=C(c1ccccc1)c1n[nH]c(-c2ccccc2)cc1=O	-	-	-	-	-	.
CCOc1cccc(N(C(=O)Cc2cccs2)C(C(=O)NC2CCCCC2)c2cccn2C)c1 (stereo unspecified)	-	-	-	11	-	9.6
Cc1ncoc1C(=O)N1CCCC(C(=O)c2ccc(-c3ccccc3)cc2)C1 (stereo unspecified)	-	-	-	-	-	.
Clc1ccc(Cc2ccc(Cl)nn2)c(Cl)c1	-	-	-	-	-	.
O=C(CCl)NCCN1C(=O)S/C(=C\c2cccnc2)C1=O	-	-	-	-	-	.
COc1ccc(CCC(=O)N(C)CC(=O)Nc2cc(C)ccc2C)cc1	-	-	-	17	-	-
COc1ccc(-c2ccc(SCC(=O)Nc3cccc(C(C)=O)c3)nn2)cc1OC	-	-	-	12	-	-
Cc1ccc2cc3c(N)c(C(=O)Nc4c(C)[nH]c(=O)[nH]c4=O)sc3nc2c1	-	-	-	12	-	-
Cc1ccc(Oc2ncccc2C(=O)NCC(=O)O)cc1	-	-	-	-	-	.
O=C(/C=C/c1ccc2c(c1)OCO2)c1ccc(F)cc1	-	-	-	-	-	.
Cc1ccc(SCC(=O)NC(=O)NCCC(C)C)c(C)c1	-	-	-	-	-	.
O=C(COc1ccc(C(=O)c2ccc(F)cc2)cc1)NCc1ccc(F)cc1	-	-	-	11	-	14
CCOc1ccccc1NC(=O)CCCn1cc([N+](=O)[O-])cn1	-	-	-	-	-	.
CCn1cc(C(=O)OCC(=O)c2ccccc2)c(=O)c2ccc(C)nc21	-	-	-	12	-	-
CCCn1c(SCC(=O)OCC)nc(C(F)(F)F)cc1=O	-	-	-	-	-	.
COc1ccccc1CNC(=O)C1(NC(=O)Nc2ccc(C)cc2)CCCCC1	-	-	-	11	-	-
N#Cc1ccccc1OCC(=O)NC(=O)NCc1ccccc1	-	-	-	15	-	-
O=C(Cc1csc(-c2ccccc2)n1)NCc1ccc(F)cc1	-	-	-	-	-	.
CCC1OC2(C)OC(=N)C1(C#N)C(C#N)(C#N)C2c1ccccc1 (stereo unspecified)	-	-	-	-	-	.
O=[N+]([O-])c1ccc(C2=NN(c3ccccc3)C(c3ccco3)C2)cc1 (stereo unspecified)	-	-	-	-	-	.
O=[N+]([O-])c1cc(/C=N/O)ccc1Oc1ccccc1Cl	-	-	-	-	-	.
CCOC(=O)N1CCC(N2C(=O)c3ccccc3C2Nc2c(C)cccc2C)CC1 (stereo unspecified)	-	-	-	-	-	.
O=C(Nc1ccccc1)c1ccc2nc(-c3ccco3)c(-c3ccco3)nc2c1	-	-	-	-	-	.
CCc1nnc(NC(=O)[C@@H](NC(=O)c2cccc(S(=O)(=O)N3CCOCC3)c2)C(C)C)s1	-	-	-	-	-	.
